Pemphigus Ab inh: inhibitors of pemphigus antibody binding to DSG3, primary screen, biochemical, bead-based, flow cytometry, scFv-GFP | 310,000 compounds, 0.48% hits | binding (percent of control), % at 10 µM | Desmoglein-3 (Homo sapiens), P32926 | DSG3-coupled beads, scFv-anti-DSG3-GFP binding; active compounds read low | AID 588358, 2011;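 active means binding more than 3 SD below its plate's average and above zero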;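 further: hits lower antibody fragment binding to DSG3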
Target sequence (P32926 whole entry, looked up, the tested form may be a part): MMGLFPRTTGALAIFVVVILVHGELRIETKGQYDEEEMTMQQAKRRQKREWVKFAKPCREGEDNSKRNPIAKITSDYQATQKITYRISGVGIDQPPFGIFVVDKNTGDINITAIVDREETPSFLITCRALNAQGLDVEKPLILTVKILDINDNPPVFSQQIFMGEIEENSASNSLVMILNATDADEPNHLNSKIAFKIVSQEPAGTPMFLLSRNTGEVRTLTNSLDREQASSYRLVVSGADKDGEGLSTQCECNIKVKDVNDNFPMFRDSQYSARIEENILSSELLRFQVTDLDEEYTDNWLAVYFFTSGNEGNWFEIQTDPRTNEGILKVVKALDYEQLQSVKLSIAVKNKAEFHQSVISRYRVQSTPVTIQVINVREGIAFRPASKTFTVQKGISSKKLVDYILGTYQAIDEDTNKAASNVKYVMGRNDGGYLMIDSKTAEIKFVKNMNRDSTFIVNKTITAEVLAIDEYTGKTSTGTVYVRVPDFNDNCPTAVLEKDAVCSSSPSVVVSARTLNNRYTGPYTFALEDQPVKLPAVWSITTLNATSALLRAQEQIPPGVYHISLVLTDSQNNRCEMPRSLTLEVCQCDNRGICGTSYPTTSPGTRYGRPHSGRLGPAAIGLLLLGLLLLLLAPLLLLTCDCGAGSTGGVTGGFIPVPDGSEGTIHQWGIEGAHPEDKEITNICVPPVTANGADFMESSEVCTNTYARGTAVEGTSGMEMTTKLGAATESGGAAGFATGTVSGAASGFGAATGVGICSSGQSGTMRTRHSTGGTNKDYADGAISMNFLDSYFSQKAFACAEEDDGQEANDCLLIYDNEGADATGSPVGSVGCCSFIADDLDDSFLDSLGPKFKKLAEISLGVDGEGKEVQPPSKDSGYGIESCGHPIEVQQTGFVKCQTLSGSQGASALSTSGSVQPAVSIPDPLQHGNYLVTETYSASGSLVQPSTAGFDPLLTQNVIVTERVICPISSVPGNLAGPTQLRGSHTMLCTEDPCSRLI
TRPC6 inh: mouse TRPC6 channel inhibitors, primary screen, cell-based, HEK293, membrane potential dye. ACh-evoked depolarization; active compounds read low. Short transient receptor potential channel 6 (Mus musculus), Q61143. B-score at 10 µM. 310,000 compounds, 1.1% hits;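 active means B-score under library mean minus 3 SD, initial fluorescence not abnormally high, positive integrated signal ratio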;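 further: B-score derived from integrated fluorescence ratio over the kinetic read; more negative B-score means stronger inhibition of depolarization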
TRPC6 act: mouse TRPC6 channel activators, primary screen, cell-based, HEK293, membrane potential dye; Short transient receptor potential channel 6 (Mus musculus), Q61143; HEK293-TRPC6 membrane potential dye fluorescence; active compounds read high; B-score at 10 µM; 310,000 compounds, 0.13% hits;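 active means B-score of the integrated fluorescence ratio above library mean plus 3 SD, and starting fluorescence ratio within library mean plus 5 SD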;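 further: higher score means more depolarization so channel activation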
TRPC4 PAM: positive allosteric modulators of TRPC4, primary screen, cell-based, mouse TRPC4beta, HEK293 mu-opioid, Fluo-4 calcium; Short transient receptor potential channel 4 (Mus musculus), Q9QUQ5; DAMGO EC20, Fluo-4 Ca2+ flux; active compounds read high; B-score at 10 µM; 310,000 compounds, 0.42% hits; AID 2227, 2009;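 active means B-score of calcium response area above 5 SD of library B-scores, with initial fluorescence ratio within 5 SD of library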;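 further: B-score of integrated fluorescence ratio over time as area under calcium response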
TRPC4 inh: inhibitors of mouse TRPC4 channel, primary screen, Fluo4 calcium, HEK293 TRPC4beta/mu-opioid cells; Short transient receptor potential channel 4 (Mus musculus), Q9QUQ5; DAMGO-evoked Fluo4 calcium flux; active compounds read low; B-score at 10 µM; 300,000 compounds, 0.39% hits; AID 2247, 2010;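 active means B-score over 3 SD under the library average, no early fluorescence shift, positive overall ratio signal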
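Assay system: HEK293 cells with stable TRPC4beta plus mu-opioid receptor expression; Probe or stimulus: DAMGO in two steps, submaximal then maximal; Dosing: single-point compound dosing; Measured by: Fluo4 calcium-dye fluorescence, kinetic read; Read-out basis: B score from integrated Fluo4 fluorescence ratio.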
TRPC4 agonist: activators of mouse TRPC4 channel, primary screen, Fluo4 calcium, HEK293 TRPC4beta/mu-opioid cells; B-score at 10 µM; 310,000 compounds, 0.49% hits; Short transient receptor potential channel 4 (Mus musculus), Q9QUQ5; Fluo4 calcium fluorescence; active compounds read high;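 active means B-score above 5 SD of library B-scores, and initial fluorescence ratio not above library mean plus 5 SD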;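 further: positive B-score marks a calcium rise read as TRPC4 activation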
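Technique: kinetic Fluo4 calcium fluorescence; Test system: TRPC4beta and mu-opioid receptor HEK293 stable cells; Measure: B-scored integrated calcium fluorescence ratio; Benchmarks: low control buffer alone, high control maximal DAMGO; Schedule: 45 min room-temperature Fluo4 loading, 110 s read.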
HEK293 TRPC6 ctr: parental HEK293 membrane potential modulation, confirmation, counter-screen for TRPC6 modulator project, cell-based | shares compounds with TRPC6 inh | membrane potential dye fluorescence | membrane potential signal change, % at 10 µM | 2,400 compounds, 51% hits | AID 488924, 2010;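 active means membrane potential signal moves up or down beyond 5 SD from buffer-only wells, on both duplicate plates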
HEK293 MPD ctr 2: second check of TRPC6 modulator effects in parental HEK293 cells. inhibition, % at 10 µM. AID 488926. shares compounds with TRPC6 inh. 2,400 compounds, 14% hits. membrane potential dye fluorescence; after compound, maximal acetylcholine stimulation;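 active means membrane potential signal drops by more than 5 SD from the mean control signal, in both duplicate plates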;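 further: plate controls were acetylcholine ECmax control wells for no effect and buffer only wells for full effect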
TRPC4/MOR mod: TRPC4 modulation by TRPC6 hit compounds, confirmation, selectivity assay for TRPC6 modulator project, cell-based, HEK293 TRPC4/mu-opioid, membrane potential dye, mouse. shares compounds with TRPC6 inh. percent change from control (negative = decrease, positive = increase), % at 10 µM. 2,400 compounds, 69% hits. membrane potential fluorescence. AID 488927, 2010;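 active means membrane potential signal moved up or down beyond 5 SD of buffer control wells, in both duplicate plates, actives on both sides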;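 further: plate controls were assay buffer wells for no effect and DAMGO maximal-effect wells for full effect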
TRPC4/MOR inh 2: mouse TRPC4 off-target activity of TRPC6 modulators, second screen; shares compounds with TRPC6 inh; inhibition, % at 10 µM; 2,400 compounds, 55% hits; HEK293 TRPC4/mu-opioid, membrane potential dye fluorescence; stimulated with maximal-effect DAMGO;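 active means drop in membrane potential signal beyond 5 SD of the control wells in both duplicate plates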;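 further: TRPC4 counter screen for TRPC6 hits run under conditions tuned for TRPC6 not TRPC4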
TRPC6 block conf: mouse TRPC6 channel inhibitors, confirmation, HEK293 cells, membrane potential dye, duplicate | ACh-evoked depolarization | shares compounds with TRPC6 inh | inhibition, % at 10 µM | AID 488960, 2010 | 3,300 compounds, 43% hits;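 active means fluorescence ratio falls more than 5 SD below the full-stimulation control mean, in both duplicate runs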;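 further: integrated fluorescence ratio of peak minus minimum over baseline after agonist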
TRPC6 act conf: mouse TRPC6 channel activators, confirmation, HEK293 cells, membrane potential dye, duplicate. shares compounds with TRPC6 inh. HEK293-TRPC6 membrane potential dye fluorescence, FDSS. activation, % at 10 µM. 2,800 compounds, 11% hits;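 active means ratio signal rise beyond 5 SD above unstimulated control wells' mean, seen in both duplicate runs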;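 further: plate controls were buffer EC0 wells for no effect and acetylcholine ECmax response for full effect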
Active calls of the source: *; i = inactive; · = no result shown. Compounds with a hit are over-represented: about 2.5% of the library has one in this group of screens.

SMILES	Pemphigus Ab inh	TRPC6 inh	TRPC6 act	TRPC4 PAM	TRPC4 inh	TRPC4 agonist	HEK293 TRPC6 ctr	HEK293 MPD ctr 2	TRPC4/MOR mod	TRPC4/MOR inh 2	TRPC6 block conf	TRPC6 act conf
COc1ccc2nc(C)cc(N3CCN(c4ccccc4)CC3)c2c1	102	-5.1*	i	i	i	i	-174%*	i	-41%*	68%*	i	i
COc1ccc(C(=O)c2c3ccc(C(F)(F)F)cc3[n+]([O-])n2CCCN)cc1	103	-5.7*	i	i	i	i	i	i	-9.5%*	47%*	48%*	i
O=C1NC[C@@H](c2ccccc2)OC(=O)[C@@H](Cc2ccc(F)cc2)CC/C=C/C[C@@H]1CC(=O)N(CCO)Cc1ccccc1	105	·	·	·	·	·	·	·	·	·	·	·
O=S(=O)(NC1CCN(Cc2ccccc2)CC1)c1ccc2ccccc2c1	100	i	i	i	i	i	·	·	·	·	·	·
CC1Oc2ccccc2N(CC(=O)N2CCCCCC2)C1=O (configuration not stated)	·	i	i	i	i	i	·	·	·	·	·	·
C=CCSc1nc2sc3c(c2c(=O)n1-c1ccccc1)CCN(C)C3	109	i	i	i	i	i	·	·	·	·	·	·
Cc1cccc(N(CC(=O)NC2CCCCC2)C(=O)c2c(C)noc2C)c1	104	-6*	i	i	i	i	118%*	i	24%*	30%*	i	·
COc1ccccc1NC(=O)c1ccccc1Nc1ccccc1	97	i	i	i	i	i	·	·	·	·	·	·
Cc1cc(S(=O)(=O)NCc2ccccc2)ccc1OCC(=O)NCc1ccncc1	112	i	i	i	i	i	·	·	·	·	·	·
N#Cc1cc2c(=O)n3ccccc3nc2n(CCCN2CCOCC2)c1=O	·	-12*	i	i	i	i	-285%*	85%*	-48%*	49%*	56%*	i
O=C(NC1CCCCC1)C(c1ccccc1)N(Cc1ccco1)C(=O)Cn1cnc2ccccc21 (configuration not stated)	110	i	17*	i	i	i	277%*	i	119%*	i	i	109%*
COc1ccc(C[C@H]2CN3C(=NC[C@@H]3Cc3ccccc3)N2CCNC(=O)c2ccc(C)c(Br)c2)cc1	106	i	i	i	i	48*	·	·	·	·	·	·
CCOC(=O)N1CCN(S(=O)(=O)c2ccc(C(=O)N(CCCN(C)C)c3nc4cc(OC)ccc4s3)cc2)CC1	114	-5.6*	i	i	i	i	i	i	-25%*	81%*	73%*	i
CCN(CC)CCOC(=O)c1cccc(Cl)c1	105	i	i	i	i	i	·	·	·	·	·	·
Cc1cc(NC(=O)CSc2ccc3nnc(-c4cccs4)n3n2)no1	107	-5.3*	i	i	i	i	-159%*	i	-36%*	i	i	i
Cc1ccc(NC(=O)C2CCN(S(=O)(=O)c3ccc4[nH]c(=O)oc4c3)CC2)cc1F	108	-5.8*	i	i	i	i	i	i	i	i	i	i
Cc1noc(C)c1CS(=O)(=O)c1ccc([N+](=O)[O-])cc1	97	i	i	i	i	i	·	·	·	·	·	·
Cn1c(-c2ccc3c(c2)OCO3)cnc1NC(=O)CCC(=O)NCCc1ccccc1	104	i	i	i	i	i	·	·	·	·	·	·
N#Cc1ccc(OCC(=O)OCC(=O)Nc2sccc2C(N)=O)cc1	96	·	·	·	·	·	·	·	·	·	·	·
O=C(COC(=O)c1ccc2ccccc2n1)NCc1ccccc1	104	i	i	i	i	i	·	·	·	·	·	·
CCOC(=O)C(C(=O)Nc1ccccc1)C1CCCCC1 (configuration not stated)	102	i	i	i	i	i	·	·	·	·	·	·
COc1cc(OC)nc(NC(=O)COC(=O)c2cccc(Cl)c2)n1	98	i	i	i	i	i	·	·	·	·	·	·
Cc1ccc2c(Cl)c(C)c(N3CCCC3)nc2n1	109	-5.7*	i	i	i	i	-244%*	70%*	-40%*	52%*	54%*	i
Cc1ccc(NC(=O)COC(=O)c2ccc(C)c(S(=O)(=O)N3CCOCC3)c2)cc1	96	·	·	·	·	·	·	·	·	·	·	·
Cc1c(NC(=O)c2cnc(Cl)c(Cl)c2)c(=O)n(-c2ccccc2)n1C	·	i	i	i	i	i	·	·	·	·	·	·
Cc1cc(=O)oc2cc(OCC(=O)N3CCN(C(=O)c4ccco4)CC3)ccc12	100	-5.5*	i	i	i	i	i	i	i	i	i	i
CCOC(=O)C1CCN(C(=O)c2ccccc2NS(=O)(=O)c2ccccc2)CC1	109	i	i	i	i	i	·	·	·	·	·	·
